From ChEMBL document CHEMBL4765328 (Eur J Med Chem, 2020)

Key:
Daoy = experiment: Antiproliferative activity against human Daoy cells assessed as inhibition of cell growth; format: functional, cell-based
Summary of the method: (§1)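 Compounds from 10 mM DMSO stocks; final DMSO ≤0.25%. Growth inhibition of cancer cell lines read from dose-response curves; IC50 as mean ± SEM of at least three independent experiments.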

HT-29 = experiment: Antiproliferative activity against human HT-29 cells assessed as inhibition of cell growth; format: functional, cell-based
Summary of the method: (§2)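 Growth inhibition of cancer cell lines read from dose-response curves; IC50 as mean ± SEM of at least three independent experiments.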

HL-60 = experiment: Antiproliferative activity against human HL-60 cells assessed as inhibition of cell growth; format: functional, cell-based; summary of the method: as §2
[1] = Inhibition of bovine brain tubulin polymerisation preincubated with compound followed by GTP addition and measured after 20 mins by turbidimetry based spectrophotometric method; format: tissue-based, Bos taurus
Summary of the method: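 Bovine brain tubulin (10 µM) in glutamate buffer, preincubated with varying compound concentrations at 30 °C, then cooled to 0 °C. GTP added to 0.4 mM final, then warmed to 30 °C in a recording spectrophotometer. Assembly followed by turbidity at 350 nm.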

HeLa = experiment: Antiproliferative activity against human HeLa cells assessed as inhibition of cell growth; format: functional, cell-based; summary of the method: as §2
Jurkat = experiment: Antiproliferative activity against human Jurkat cells assessed as inhibition of cell growth; format: functional, cell-based; summary of the method: as §1
Bos taurus [2] = species on record: Bos taurus; experiment: Inhibition of [3H]colchicine binding to bovine brain tubulin at 0.5 uM relative to control; format: tissue-based
Summary of the method: (§3)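 [3H]colchicine binding to purified tubulin, with tubulin at 0.5 µM and colchicine at 5 µM. Compounds tested at 5 and 0.5 µM. CA-4 was run in contemporaneous experiments for comparison.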

Bos taurus [3] = species on record: Bos taurus; experiment: Inhibition of [3H]colchicine binding to bovine brain tubulin at 5 uM relative to control; summary of the method: as §3
SEM cells = experiment: Antiproliferative activity against human SEM cells assessed as inhibition of cell growth; format: functional, cell-based; summary of the method: as §1
[4] = Antitumor activity mouse E0771 cells implanted in C57BL/6 mouse assessed as reduction tumor growth at 30 mg/kg, ip administered every other day relative to control; format: functional, EO771; design: scale not given: the % may be the effect or the level left
Summary of the method: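 Female C57BL/6 mice, seven weeks old, injected orthotopically into the mammary fat pad with 4 × 10^5 E0771 cells. Palpable tumours randomised into groups, dosed intraperitoneally every other day in DMSO vehicle, 100 µL final volume; vehicle-only controls. Caliper volume V=(D×d²)/2, tumour weight taken at end; n=5 mice/group; body weight monitored; two-way ANOVA with Bonferroni.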

`CCCOc1ccc2c(C(=O)c3cc(OC)c(OC)c(OC)c3)c(N)oc2c1` showed an IC50 (Daoy) of 4.4 nM, an IC50 (HT-29) of 17.7 nM and an IC50 (HL-60) of 41.7 nM. For the same compound, the IC50 [1] was 510 nM, the IC50 (HeLa) was 22.7 nM and the IC50 (Jurkat) was 27.2 nM. The inhibition (Bos taurus [2]) was 42%, the inhibition (Bos taurus [3]) was 91% and the IC50 (SEM cells) was 29.7 nM.
For `COc1cc(C(=O)c2c(N)oc3cc(Br)ccc23)cc(OC)c1OC`, the IC50 (Daoy) was 2.5 nM, the IC50 (HT-29) was 5.4 nM and the IC50 (HL-60) was 5.6 nM. For the same compound, the IC50 [1] was 570 nM, the IC50 (HeLa) was 4.5 nM and the IC50 (Jurkat) was 2.8 nM. The inhibition (Bos taurus [2]) was 56%, the inhibition (Bos taurus [3]) was 92% and the IC50 (SEM cells) was 3.5 nM.
`COc1cc(C(=O)c2c(N)oc3cc(O)ccc23)cc(OC)c1OC` gave an IC50 (Daoy) of 428 nM, an IC50 (HT-29) of 3420 nM and an IC50 (HL-60) of 285 nM. It also gave an IC50 (HeLa) of 591 nM, an IC50 (Jurkat) of 299 nM and an IC50 (SEM cells) of 371 nM.
In the case of `COc1ccc(/C=C\c2cc(OC)c(OC)c(OC)c2)cc1OP(=O)([O-])[O-].[Na+].[Na+]` [FOSBRETABULIN DISODIUM], the Activity [4] is reported as 26.5%.
`COc1cc(C(=O)c2c(N)oc3cccc(OC)c23)cc(OC)c1OC` gave an IC50 (Daoy) of 3950 nM, an IC50 (HT-29) of 6510 nM and an IC50 (HL-60) of 4890 nM. The IC50 (HeLa) was 5220 nM, the IC50 (Jurkat) was 2760 nM and the IC50 (SEM cells) was 4560 nM.
With `COc1ccc2oc(N)c(C(=O)c3cc(OC)c(OC)c(OC)c3)c2c1` the IC50 (Daoy) was 36.2 nM, the IC50 (HT-29) was 62.9 nM and the IC50 (HL-60) was 36.2 nM. It also gave an IC50 [1] of 500 nM, an IC50 (HeLa) of 56 nM and an IC50 (Jurkat) of 29.2 nM. It also gave an inhibition (Bos taurus [3]) of 73% and an IC50 (SEM cells) of 38.9 nM.
`COc1ccc2c(C(=O)c3cc(OC)c(OC)c(OC)c3)c(N)oc2c1` gave an IC50 (Daoy) of 0.3 nM, an IC50 (HT-29) of 5.6 nM and an IC50 (HL-60) of 3 nM. For the same compound, the IC50 [1] was 480 nM, the IC50 (HeLa) was 2.9 nM and the IC50 (Jurkat) was 2.7 nM. It also gave an inhibition (Bos taurus [2]) of 79%, an inhibition (Bos taurus [3]) of 99% and an IC50 (SEM cells) of 4.1 nM.
Compound `COc1cc(C(=O)c2c(N)oc3c(O)c(OC)ccc23)cc(OC)c1OC` has an IC50 (Daoy) of 0.32 nM, an IC50 (HT-29) of 424 nM and an IC50 (HL-60) of 2.8 nM. The IC50 [1] was 590 nM, the IC50 (HeLa) was 15.3 nM and the IC50 (Jurkat) was 0.34 nM. It also gave an inhibition (Bos taurus [2]) of 87%, an inhibition (Bos taurus [3]) of 99% and an IC50 (SEM cells) of 259 nM.
